Measured values reported in ChEMBL document CHEMBL1926680, “The de-guanidinylated derivative of peramivir remains a potent inhibitor of influenza neuraminidase” (Bioorg Med Chem Lett, 2011).
Calls of active or inactive are those of the source. The calls are words filed in the database; no cut-off is given here.

How the values were obtained:
[1] = biological target: Neuraminidase (Influenza A virus (strain A/Brevig Mission/1/1918 H1N1) (Influenza Avirus (strain A/South Carolina/1/1918 H1N1)), UniProt Q9IGQ6); test: Inhibition of Influenza A virus (A/Brevig Mission/1/1918(H1N1)) recombinant soluble neuraminidase using 2'-4(methylumbelliferyl)-alpha-D-N-acetylneuraminic acid substrate by fluorimetric assay
Chain of Neuraminidase (Influenza A virus (strain A/Brevig Mission/1/1918 H1N1) (Influenza Avirus (strain A/South Carolina/1/1918 H1N1)), UniProt Q9IGQ6) (Q9IGQ6 whole entry): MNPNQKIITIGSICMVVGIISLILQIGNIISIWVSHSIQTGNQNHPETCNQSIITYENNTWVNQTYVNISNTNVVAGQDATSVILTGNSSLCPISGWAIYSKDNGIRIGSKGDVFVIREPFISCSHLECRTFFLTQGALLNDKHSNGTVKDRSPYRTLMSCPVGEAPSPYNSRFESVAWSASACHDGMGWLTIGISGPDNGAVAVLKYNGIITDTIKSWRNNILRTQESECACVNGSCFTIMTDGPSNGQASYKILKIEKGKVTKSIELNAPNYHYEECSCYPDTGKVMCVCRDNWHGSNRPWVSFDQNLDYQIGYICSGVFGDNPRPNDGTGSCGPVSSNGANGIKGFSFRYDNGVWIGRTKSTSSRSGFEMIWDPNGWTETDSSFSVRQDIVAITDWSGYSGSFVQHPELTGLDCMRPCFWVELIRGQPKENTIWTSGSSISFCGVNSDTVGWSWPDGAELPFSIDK
Outline: (§1)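 Recombinant soluble neuraminidase (400 ng/mL final) in 50 mM Tris, 5 mM CaCl2, 200 mM NaCl, pH 7.5, was mixed with a range of inhibitor concentrations and 2'-4-methylumbelliferyl substrate (200 µM final, 1.5% total DMSO). Fluorescence (ex 365 nm, em 445 nm) was followed over 5 min, and IC50 was taken from the full dose–response curve.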

Neuraminidase = Neuraminidase (Influenza A virus, UniProt B4URF0); test: Inhibition of influenza A virus neuraminidase
Chain of Neuraminidase (B4URF0 whole entry): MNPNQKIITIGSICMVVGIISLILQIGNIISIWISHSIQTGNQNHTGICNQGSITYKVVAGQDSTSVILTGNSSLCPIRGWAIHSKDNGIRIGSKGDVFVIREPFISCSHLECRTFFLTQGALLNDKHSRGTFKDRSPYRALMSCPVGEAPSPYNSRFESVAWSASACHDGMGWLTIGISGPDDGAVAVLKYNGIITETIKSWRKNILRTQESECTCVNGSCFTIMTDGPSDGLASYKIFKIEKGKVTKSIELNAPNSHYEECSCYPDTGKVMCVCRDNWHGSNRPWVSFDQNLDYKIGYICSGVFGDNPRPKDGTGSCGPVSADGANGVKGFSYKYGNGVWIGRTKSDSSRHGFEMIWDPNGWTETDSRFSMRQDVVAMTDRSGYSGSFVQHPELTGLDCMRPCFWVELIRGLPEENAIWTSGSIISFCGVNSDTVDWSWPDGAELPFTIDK

[2] = biological target: Neuraminidase (Influenza A virus) (UniProt B4URF0); test: Inhibition of NP40-inactivated Influenza A virus (A/Brisbane/59/2007(H1N1)) neuraminidase after 10 mins by dose responsive study
Chain of Neuraminidase (Influenza A virus) (B4URF0 as listed by the source): as the sequence (B4URF0 whole entry) above
Outline: (§2)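 Inhibitor dilutions were incubated for 10 min at room temperature with 0.2% NP40-inactivated virus, diluted to match the activity of 1000 ng/mL recombinant enzyme stock. The 4-methylumbelliferyl sialic acid substrate was then added in Tris/CaCl2/NaCl buffer, pH 7.5. Neuraminidase activity was read fluorimetrically (ex 365, em 445 nm), and IC50 was taken from the dose–response curve.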

[3] = biological target: Neuraminidase (Influenza A virus (strain A/Brevig Mission/1/1918 H1N1) (Influenza Avirus (strain A/South Carolina/1/1918 H1N1))) (UniProt Q9IGQ6); test: Competitive inhibition of Influenza A virus (A/Brevig Mission/1/1918(H1N1)) recombinant soluble neuraminidase at 0.7 to 3 nM using 2'-4(methylumbelliferyl)-alpha-D-N-acetylneuraminic acid substrate by fluorimetric based Michaelis-Menten equation analysis
Chain of Neuraminidase (Influenza A virus (strain A/Brevig Mission/1/1918 H1N1) (Influenza Avirus (strain A/South Carolina/1/1918 H1N1))) (Q9IGQ6 whole entry): as the sequence (Q9IGQ6 whole entry) above
Outline: (§3)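 For kinetics, substrate working solution was serially diluted in assay buffer (50 mM Tris, 5 mM CaCl2, 200 mM NaCl, pH 7.5) containing 4% DMSO. Recombinant soluble neuraminidase reaction progress was followed fluorimetrically (ex 365, em 445 nm) for 10 min at several substrate and inhibitor concentrations to derive Ki.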

Influenza A virus [4] = test: Antiviral activity against NP40-inactivated Influenza A virus (A/Brisbane/59/2007(H1N1)) preincubated with virus for 10 mins by viral hemagglutinination titter assay; format: functional, organism-based; outline: as §2
[5] = biological target: Neuraminidase (Influenza A virus (strain A/Brevig Mission/1/1918 H1N1) (Influenza Avirus (strain A/South Carolina/1/1918 H1N1))) (UniProt Q9IGQ6); test: Inhibition of Influenza A virus (A/Brevig Mission/1/1918(H1N1)) recombinant neuraminidase by dose responsive study; outline: as §1
[6] = biological target: Neuraminidase (Influenza A virus (strain A/Brevig Mission/1/1918 H1N1) (Influenza Avirus (strain A/South Carolina/1/1918 H1N1))) (UniProt Q9IGQ6); test: Competitive inhibition of Influenza A virus (A/Brevig Mission/1/1918(H1N1)) recombinant soluble neuraminidase at 0.7 to 3 nM using 2'-4(methylumbelliferyl)-alpha-D-N-acetylneuraminic acid substrate by fluorimetric based Lineweaver-Burk plot analysis
Outline: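 Recombinant soluble neuraminidase (1000 ng/mL stock, 400 ng/mL in well) in 50 mM Tris pH 7.5, 200 mM NaCl, 5 mM CaCl2. The 4-methylumbelliferyl sialic acid substrate working solution was serially diluted in buffer with 4% DMSO. Reaction progress was read by fluorescence (ex 365, em 445 nm) over 10 min across several substrate and inhibitor concentrations. Substrate-only controls were run.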

Influenza A virus [7] = test: Antiviral activity against NP40-inactivated Influenza A virus (A/Brisbane/59/2007(H1N1)) preincubated with virus for 2 hrs by viral hemagglutinination titter assay; format: functional, organism-based
Outline: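 The virus assay used 0.2% NP40-inactivated virus, diluted to match the activity of 1000 ng/mL recombinant enzyme stock, with inhibitor preincubation lengthened to 2 h at room temperature before the 4-methylumbelliferyl substrate was added. Reaction was in pH 7.5 Tris/CaCl2/NaCl buffer, with fluorescence read at ex 365/em 445 nm. IC50 came from dose–response.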

[8] = biological target: Neuraminidase (Influenza A virus (strain A/Brevig Mission/1/1918 H1N1) (Influenza Avirus (strain A/South Carolina/1/1918 H1N1))) (UniProt Q9IGQ6); test: Competitive inhibition of Influenza A virus (A/Brevig Mission/1/1918(H1N1)) recombinant soluble neuraminidase at 3.75 to 15 nM using 2'-4(methylumbelliferyl)-alpha-D-N-acetylneuraminic acid substrate by fluorimetric based Michaelis-Menten equation analysis; outline: as §3
[9] = biological target: Neuraminidase (Influenza A virus (strain A/Brevig Mission/1/1918 H1N1) (Influenza Avirus (strain A/South Carolina/1/1918 H1N1))) (UniProt Q9IGQ6); test: Competitive inhibition of Influenza A virus (A/Brevig Mission/1/1918(H1N1)) recombinant soluble neuraminidase at 3.75 to 15 nM using 2'-4(methylumbelliferyl)-alpha-D-N-acetylneuraminic acid substrate by fluorimetric based Lineweaver-Burk plot analysis; outline: as §3

| SMILES | IC50 [1] [µM] | IC50 (Neuraminidase) [µM] | Ki [1] [µM] | inhibition [2] | IC50 (Influenza A virus [4]) [µM] | inhibition [5] | other results |
| --- | --- | --- | --- | --- | --- | --- | --- |
| N=C(N)N[C@H]1CC[C@@](O)(C(=O)O)C1 | 4000 | – | – | – | – | – | – |
| CCOC(=O)C1=C[C@@H](OC(CC)CC)[C@H](NC(C)=O)[C@@H](NC(=N)N)C1 | – | 0.0005 | – | – | – | – | – |
| N[C@H]1CC[C@@](O)(C(=O)O)C1 | 37000 | – | – | – | – | – | – |
| CCOC(=O)C1=C[C@@H](OC(CC)CC)[C@H](NC(C)=O)[C@@H](N)C1 [OSELTAMIVIR] | – | 0.001 | – | – | – | – | – |
| CCC(CC)[C@H](NC(C)=O)[C@@H]1[C@H](O)[C@@H](C(=O)O)C[C@H]1NC(=N)N [PERAMIVIR ANHYDROUS] | 0.0034 | – | 0.00083 | Dose-dependent effect | 0.00086 | Dose-dependent effect | inhibition [3]: Active; inhibition [6]: Active |
| CCC(CC)[C@H](NC(C)=O)[C@@H]1[C@H](O)[C@@H](C(=O)O)C[C@H]1N | 0.0177 | – | 0.0075 | Dose-dependent effect | 0.0073 | Dose-dependent effect | IC50 (Influenza A virus [7]): 0.0022 µM; inhibition [8]: Active; inhibition [9]: Active |
